Source: ChEMBL document CHEMBL1134343, “Reduction in glucose levels in STZ diabetic rats by 4-(2,2-dimethyl-1-oxopropyl)benzoic acid: a prodrug approach for targeting the liver” (J Med Chem, 2001)

Legend:
[1] = Percent control of glucose in normal 18 hr-fasted rat model dosed at 100 umol/Kg; format: functional
Summary of the method: (§1)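 Male Sprague-Dawley rats fasted 18 h, single oral dose of 100 µmol/kg in 0.5% carboxymethylcellulose/0.2% Tween-80 in water, or vehicle alone, N = 5/group. Serum glucose and β-hydroxybutyrate measured in cardiac-puncture blood at 3 h postdose. Expressed as percent of vehicle control; Student's t-test.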

[2] = Percent control of beta-hydroxybutyrate in normal 18 hr-fasted rat model dosed at 100 umol/Kg; format: functional; summary of the method: as §1
Rattus norvegicus [3] = assay: Percent efficacy (reduction in blood glucose) at 70 umol/kg in STZ diabetic rats after 11.25 days.; format: functional
Summary of the method: (§2)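 Sprague-Dawley rats on a high-fat diet made diabetic with STZ 40 mg/kg i.v. (tail vein). Selected by blood glucose >200 mg/dL at day 5 and by an 18 h fast plus oral dextrose load (1.35 g/kg). Dosed orally once daily for 11 days, 70 µmol/kg in CMC/Tween-80 vehicle, N = 9/group. Food removed during the 0–6 h window. Tail-tip glucose at 6 h postdose on days 8 and 11, expressed as percent efficacy (100% = 60 mg/dL).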

Rattus norvegicus [4] = assay: Percent efficacy (reduction in blood glucose) at 70 umol/kg in STZ diabetic rats after 8.25 days.; format: functional; summary of the method: as §2
[5] = Area under the curve was evaluated by plasma concentration and time curve in normal rat after oral dosing of 300 uM/kg; format: ADME, organism-based
Summary of the method: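 Normal Sprague-Dawley rats, single oral dose of 300 µmol/kg in 0.5% carboxymethylcellulose/0.2% Tween-80 in water, N = 5/group. Tail-tip blood taken at 2, 4, 7, 8, 24, 36 and 48 h postdose and centrifuged. Plasma AUC0-48h of active metabolite 3.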

Rattus norvegicus [6] = assay: Percent change in testes weight in a 28-day safety study in normal Sprague-Dawley rats at 380,550, and 700 uM/kg/day.; format: functional, Testis
Summary of the method: (§3)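 28-day safety study in normal Sprague-Dawley rats dosed daily at 380, 550 or 700 µmol/kg/day. Body weight given as percent of control. Organ weight calculated as [organ/body weight (treated)]/[organ/body weight (control)]. Significance reported at p < 0.05 and p < 0.01.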

Rattus norvegicus [7] = assay: Percent change in liver weight in a 28-day safety study in normal Sprague-Dawley rats at 550 uM/kg/day.; format: functional; summary of the method: as §3
Rattus norvegicus [8] = species on record: Rattus norvegicus; assay: Effective dose against beta- Hydroxybutyrate in Normal 18 hr-fasted rat model; format: functional
Rattus norvegicus [9] = assay: Percent change in heart weight in a 28-day safety study in normal Sprague-Dawley rats at 550 uM/kg/day.; format: functional; summary of the method: as §3
Rattus norvegicus [10] = assay: Percent change in heart weight in a28-day safety study in normal Sprague-Dawley rats at 700 uM/kg/day.; format: functional; summary of the method: as §3
Rattus norvegicus [11] = assay: Percent change in liver weight in a 28-day safety study in normal Sprague-Dawley rats at 700 uM/kg/day.; format: functional; summary of the method: as §3
Rattus norvegicus [12] = assay: Percent change in testes weight in a 28-day safety study in normal Sprague-Dawley rats at 700 uM/kg/day.; format: functional, Testis; summary of the method: as §3
Rattus norvegicus [13] = assay: Percent change in body weight in a 28-day safety study in normal Sprague-Dawley rats at 700 uM/kg/day.; format: functional; summary of the method: as §3
Rattus norvegicus [14] = assay: Percent change in heart weight in a 28-day safety study in normal Sprague-Dawley rats at 380 uM/kg/day.; format: functional; summary of the method: as §3
Rattus norvegicus [15] = assay: Percent change in liver weight in a 28-day safety study in normal Sprague-Dawley rats at 380 uM/kg/day.; format: functional; summary of the method: as §3
Rattus norvegicus [16] = assay: Percent change in body weight in a 28-day safety study in normal Sprague-Dawley rats at 380 uM/kg/day.; format: functional; summary of the method: as §3
Rattus norvegicus [17] = assay: Percent change in testes weight in a 28-day safety study in normal Sprague-Dawley rats at 380 uM/kg/day.; format: functional, Testis; summary of the method: as §3
Rattus norvegicus [18] = species on record: Rattus norvegicus; assay: Effective dose of the compound.; format: functional

SMILES	Control [1]	Control [2]	Efficacy (Rattus norvegicus [3])	Efficacy (Rattus norvegicus [4])	AUC [5]	also measured
CCCCCCCC/C=C/CCCCCCCC(=O)OCC(COCc1ccc(C(=O)C(C)(C)C)cc1)OC(=O)CCCCCCC/C=C/CCCCCCCC (stereo not drawn)	95.1%	<20.7%	21.8%	9.5%	–	–
CC(C)(C)C(=O)c1ccc(C(=O)OCC(COC(=O)c2ccc(C(=O)C(C)(C)C)cc2)(COC(=O)c2ccc(C(=O)C(C)(C)C)cc2)COC(=O)c2ccc(C(=O)C(C)(C)C)cc2)cc1	109.4%	96.2%	–	–	–	–
CCCCCCCCCCCCCCCC(=O)OCC(COC(=O)c1ccc(C(=O)C(C)(C)C)cc1)OC(=O)CCCCCCCCCCCCCCC (stereo not drawn)	<63%	<20.5%	<90.2%	<75.7%	1460 µg·h/mL	–
CC(C)(C)C(=O)c1ccc(COCc2ccc(COCc3ccc(C(=O)C(C)(C)C)cc3)o2)cc1	<79.7%	<17.3%	-3.9%	6.2%	–	–
CCCCCCCCCCCCCCCC(=O)OCC(COCc1ccc(C(=O)C(C)(C)C)cc1)OC(=O)CCCCCCCCCCCCCCC (stereo not drawn)	97.8%	<31.2%	-46.4%	0.4%	–	–
CC(C)(C)C(=O)c1ccc(C(=O)OC(CO)CO)cc1	<59.3%	<10.9%	<88.1%	<67.4%	1480 µg·h/mL	–
CC(C)(C)C(=O)c1ccc(COCC(O)CO)cc1 (stereo not drawn)	77.6%	<33.5%	4.3%	5.7%	–	–
CCCCCCCCCCCCCCCC(=O)OCC(COC(=O)CCCCCCCCCCCCCCC)OC(=O)c1ccc(C(=O)C(C)(C)C)cc1	<60.7%	<23.6%	<84.7%	62.5%	885 µg·h/mL	–
CCCCCCCCOCC(COCCCCCCCC)OC(=O)c1ccc(C(=O)C(C)(C)C)cc1	<82.9%	<20.1%	–	–	–	–
CC(C)(C)C(=O)c1ccc(CSCCSCc2ccc(C(=O)C(C)(C)C)cc2)cc1	79.7%	82.6%	–	–	–	–
CC(C)(C)C(=O)c1ccc(CSCc2ccccc2)cc1	68.9%	59.5%	–	–	–	–
CCCCCCCCCCCCCCCC(=O)OCC(COC(=O)CCCCCCCCCCCCCCC)OC(=O)CCc1ccc(C(=O)C(C)(C)C)cc1	<71.6%	<24.6%	<97.5%	<84%	930 µg·h/mL	–
CC(C)(C)C(=O)c1ccc(C(=O)OCCC(COC(=O)c2ccc(C(=O)C(C)(C)C)cc2)COC(=O)c2ccc(C(=O)C(C)(C)C)cc2)cc1	98.6%	<28.8%	–	–	–	Change (Rattus norvegicus [6]): 100%; Change (Rattus norvegicus [7]): 101%; ED50 (Rattus norvegicus [8]): 96.2 mg/kg/day; Change (Rattus norvegicus [9]): 100%
CC(C)(C)C(O)c1ccc(C(=O)OCC(COC(=O)c2ccc(C(O)C(C)(C)C)cc2)OC(=O)c2ccc(C(O)C(C)(C)C)cc2)cc1 (stereo not drawn)	<57%	<32.5%	<61%	49.8%	1160 µg·h/mL	–
COCC(COC)OC(=O)c1ccc(C(=O)C(C)(C)C)cc1	<69.4%	<15.5%	54.9%	<75.8%	1130 µg·h/mL	–
CC(C)(C)C(=O)c1ccc(COC/C=C/COCc2ccc(C(=O)C(C)(C)C)cc2)cc1	88.1%	<15%	-5.3%	1.4%	–	–
CC(C)(C)C(=O)c1ccc(C(=O)OCC(O)COC(=O)c2ccc(C(=O)C(C)(C)C)cc2)cc1	<58.4%	<11.9%	<111.1%	<99.5%	1780 µg·h/mL	–
CC(C)(C)C(=O)c1ccc(C(=O)OCC(O)CO)cc1 (stereo not drawn)	<56.1%	<13.6%	<55.1%	41.6%	1450 µg·h/mL	–
CC(C)(C)C(=O)c1ccc(COCCN2CCOCC2)cc1	98.2%	<23.8%	-5.9%	<-13.1%	–	–
CCCCCCCCCCCCCCCC(=O)OCC(COC(=O)CCCCCCCCCCCCCCC)OCc1ccc(C(=O)C(C)(C)C)cc1	111.6%	<57.2%	35.5%	24.8%	92 µg·h/mL	ED50 (Rattus norvegicus [8]): 127 mg/kg/day
CC(C)(C)C(=O)c1ccc(COCC(COCc2ccc(C(=O)C(C)(C)C)cc2)OCc2ccc(C(=O)C(C)(C)C)cc2)cc1	74.1%	<19.6%	3.8%	25.9%	–	–
CC(C)(C)C(=O)c1ccc(COCc2cccc(COCc3ccc(C(=O)C(C)(C)C)cc3)n2)cc1	98.2%	<32.5%	-6.8%	18.2%	–	–
Cc1ccc(C2(C(C)(C)C)OCCO2)cc1	<58%	<12%	<64%	<52%	1510 µg·h/mL	Change (Rattus norvegicus [10]): 92%; Change (Rattus norvegicus [11]): 215%; Change (Rattus norvegicus [12]): <46%; Change (Rattus norvegicus [13]): <76%
CC(C)(C)C(=O)c1ccc(COCC2(COCc3ccc(C(=O)C(C)(C)C)cc3)CCCO2)cc1	<78.1%	<12.7%	40.1%	45.6%	–	–
CC(C)(C)C(=O)c1ccc(C(=O)OCC(COC(=O)c2ccc(C(=O)C(C)(C)C)cc2)OC(=O)c2ccc(C(=O)C(C)(C)C)cc2)cc1	82.2%	<22.9%	<103.6%	<103.7%	128 µg·h/mL	Change (Rattus norvegicus [14]): 101%; Change (Rattus norvegicus [15]): <113%; ED50 (Rattus norvegicus [8]): 88 mg/kg/day; Change (Rattus norvegicus [16]): 95%; Change (Rattus norvegicus [17]): 102%
CC(C)(C)C(=O)c1ccc(C(=O)OCC(CO)(CO)COC(=O)c2ccc(C(=O)C(C)(C)C)cc2)cc1	<68.9%	<14.3%	–	–	–	ED50 (Rattus norvegicus [18]): 3.4 mg/kg/day
CCCCCCCCCCCCCCCC(=O)OC(CO)COC(=O)c1ccc(C(=O)C(C)(C)C)cc1 (stereo not drawn)	<60.7%	<22.7%	<64.5%	<69.8%	645 µg·h/mL	–
